Screening data from PubChem.
Only a sample is shown.
Apaf1 activ: human Apaf-1 activation; O14727; Apaf-1 apoptosome caspase-3 activation, DEVD-Rh110 fluorescence; hits give low values; activity change, negative = activation, % at 20 µM; 0.31% of 330,000 active; AID 489031;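 active means activity change at or below -40% at 20 µM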
Target sequence (O14727 whole entry, looked up): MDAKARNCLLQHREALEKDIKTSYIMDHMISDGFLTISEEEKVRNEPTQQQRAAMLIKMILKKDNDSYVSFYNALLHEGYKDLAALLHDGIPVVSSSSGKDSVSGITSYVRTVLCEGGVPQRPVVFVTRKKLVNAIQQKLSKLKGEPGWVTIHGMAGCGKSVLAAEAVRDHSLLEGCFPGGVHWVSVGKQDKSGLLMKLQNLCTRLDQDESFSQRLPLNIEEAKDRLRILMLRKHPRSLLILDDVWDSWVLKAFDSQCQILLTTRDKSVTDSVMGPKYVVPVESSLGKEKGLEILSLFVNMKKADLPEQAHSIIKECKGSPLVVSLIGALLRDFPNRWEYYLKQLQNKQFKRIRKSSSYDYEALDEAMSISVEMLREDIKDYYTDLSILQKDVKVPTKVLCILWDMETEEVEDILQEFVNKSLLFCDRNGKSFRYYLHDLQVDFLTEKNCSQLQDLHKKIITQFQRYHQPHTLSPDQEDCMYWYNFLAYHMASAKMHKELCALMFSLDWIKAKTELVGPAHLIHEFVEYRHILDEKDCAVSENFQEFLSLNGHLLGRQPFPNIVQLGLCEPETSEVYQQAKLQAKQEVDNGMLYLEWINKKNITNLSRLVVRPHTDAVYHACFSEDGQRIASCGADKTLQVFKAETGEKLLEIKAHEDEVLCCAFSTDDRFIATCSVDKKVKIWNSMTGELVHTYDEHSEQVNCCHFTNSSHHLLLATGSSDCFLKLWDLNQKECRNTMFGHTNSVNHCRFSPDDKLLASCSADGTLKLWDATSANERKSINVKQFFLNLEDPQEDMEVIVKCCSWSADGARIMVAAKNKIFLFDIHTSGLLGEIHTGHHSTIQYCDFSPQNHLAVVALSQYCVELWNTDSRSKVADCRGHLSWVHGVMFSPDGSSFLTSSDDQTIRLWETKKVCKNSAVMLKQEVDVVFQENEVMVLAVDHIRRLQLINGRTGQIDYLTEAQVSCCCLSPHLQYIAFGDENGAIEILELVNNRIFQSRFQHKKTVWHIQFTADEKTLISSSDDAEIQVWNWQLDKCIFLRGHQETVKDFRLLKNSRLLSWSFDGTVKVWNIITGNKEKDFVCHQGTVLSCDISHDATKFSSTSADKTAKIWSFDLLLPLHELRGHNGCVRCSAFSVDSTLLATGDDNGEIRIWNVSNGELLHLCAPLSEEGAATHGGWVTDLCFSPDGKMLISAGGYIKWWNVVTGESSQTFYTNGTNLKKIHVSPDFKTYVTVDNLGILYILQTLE
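Assay system – biochemical Apaf-1 apoptosome reconstitution · Medium – 20 mM HEPES buffer, pH 7.5, containing CHAPS and BSA · Incubation – 30 min preincubation, 50 min reaction, room temperature · Measured by – Caspase-3-released Rh110 fluorescence, 540 nm emission, 480 nm excitation · Read-out – Caspase-3 cleavage activity downstream of Apaf-1 activation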
Rh110 interf act: counter-screen for Apaf-1 activators: fluorescence interference. fluorescence interference (activity change), % at 20 µM, hits read low. shares compounds with Apaf1 activ. 980 tested, under 10 active. Rh110 fluorescence interference, quenched caspase reaction, Ex480/Em540;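 active means mean activity change at or below -40% when tested at 20 µM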
Apaf-1 act conf: confirmation of human Apaf-1 activators; activity change, negative = activation, % at 20 µM; AID 504617; 5% of 980 active; reconstituted apoptosome caspase-3 activity, DEVD-Rh110 fluorescence; hits give low values; shares compounds with Apaf1 activ;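 active means mean activity change at or below -40%, meaning activation of 40% or more, at 20 µM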
Numbers without * were called inactive; . = no result shown.

SMILES	Apaf1 activ	Rh110 interf act	Apaf-1 act conf
O=C(NCc1nc2ccccc2[nH]1)C1=C[C@H](c2ccccc2)C[C@H](OCc2ccc(CO)cc2)O1	-127*	5	27
CCCCC(CCC(=O)Nc1cc([N+](=O)[O-])ccc1O)C(=O)O (centres undefined)	-227*	11	20
O=C(NCC(c1ccc(F)cc1)N1CCOCC1)c1cccnc1Sc1ccccc1 (centres undefined)	-57*	8	12
O=C(NCCCN1CCOCC1)c1c(O)c2cc(Br)cc(Br)c2[nH]c1=O	-57*	-9	11
c1ccc(C[C@H]2CNCCN2CCCCC2CCCCC2)cc1	49	.	.
COCCNc1nc(C)cc(-c2cc(C(=O)Nc3ccccc3)on2)n1	-53*	3	12
CCCCCCCCCn1c2c(c(=N)c3c1CCC3)CCC2	50	.	.
Cc1c(CCOC(=O)c2ccc(Cl)cc2Cl)sc[n+]1CC(=O)c1ccc(Br)cc1	71	.	.
CNC(=O)NCC12CC3CC(CC(C3)C1)C2	-293*	10	10
CC(=O)c1ccc(NC(=O)CSc2cn[nH]n2)cc1	-294*	-4	11
COc1cccc(-c2sc3cc(OC)c(OC)cc3c2-c2ccc(OCCN3CCCCC3)cc2)c1	66	.	.
COC(=O)C1=C(C)N(Cc2ccccc2)C(=NCc2cccc(Cl)c2)N[C@H]1c1ccccc1	56	.	.
O=C(C(Cc1ccccc1)N1C(=O)c2ccccc2C1=O)N1c2ccccc2CCc2ccccc21 (centres undefined)	40	.	.
CC(C)(C)c1ccc(C(=O)NNc2cc(N3CCCCC3)nc(N3CCCCC3)n2)cc1	73	.	.
Cc1ccc(NC(=O)C2CCCN2C(=O)NC2CCCCC2)cc1C (centres undefined)	-120*	13	9
COc1cc(OC)c2c(-c3cccc(-c4ccc(CO)cc4)c3)cc(=O)oc2c1	42	.	.
O=C(Nc1cccc2cccnc12)c1cccc([N+](=O)[O-])c1	-342*	10	17
O=C(NCCCCCCNC(=O)OC1CCS(=O)(=O)C1)OC1CCS(=O)(=O)C1 (centres undefined)	-48*	8	4
Nc1ccccc1C(=O)Nc1cccc2ccccc12	-114*	-9	16
CC1(C)Cc2cccc(OCC(=O)N3CCN(c4cccc(C(F)(F)F)c4)CC3)c2O1	45	.	.
O=C1C(=Cc2ccco2)C(=O)c2ccccc21	44	.	.
CC12CC3CC(C)(C1)CC(N)(C3)C2	-11	.	.
CC(=O)[C@@H]1[C@@H]2C(=O)N(c3ccc(F)c(Cl)c3)C(=O)[C@@H]2C2c3ccccc3C=CN21 (some centres undefined)	72	.	.
COc1ccc(CC(=O)Nc2ccc(-c3nc4cc(C)ccc4o3)c(O)c2)cc1OC	42	.	.
[O-][n+]1c2ccccc2cc2ccccc21	-386*	-9	9
SMILES	Apaf1 activ	Rh110 interf act	Apaf-1 act conf
COc1ccc(S(=O)(=O)Nc2cccc3c2O[C@H](CN(C)Cc2ccccc2)[C@@H](C)CN([C@H](C)CO)C3=O)cc1	53	.	.
CCOC(=O)c1ccc(-n2[nH]c(-c3ccccc3)cc2=O)cc1	43	.	.
O=C(OCc1nc2ccccc2s1)c1ccc([N+](=O)[O-])o1	69	.	.
Cc1cccc(NC2=C(NCCO)C(=O)c3ccccc3C2=O)c1	56	.	.
C[C@H](CO)N1C[C@H](C)[C@@H](CN(C)Cc2ccc(-c3ccccc3)cc2)Oc2c(NC(=O)Cc3ccccc3)cccc2C1=O	43	.	.
CN1C(C(=O)NCC2CC2)CC2Cn3c(nc4cc5ccccc5cc43)C21 (centres undefined)	41	.	.
CCCCCc1cc(=O)oc2c(C(CCN(CC)CC)c3ccc(OC)cc3)c(OC)cc(OC)c12 (centres undefined)	61	.	.
COc1ccc(C(=O)O)cc1NC(=S)NC(=O)CSc1ccc(Cl)cc1	-152*	-11	15
Cc1[nH]n(-c2ccccc2)c(=S)c1C=NCCCN=Cc1c(C)[nH]n(-c2ccccc2)c1=S	63	.	.
Fc1ccc(-[n+]2nc(Nc3ccccc3)sc2-c2c3ccccc3cc3ccccc23)cc1	42	.	.
COc1cccc(CNC(=O)CN2C(=O)COc3ccc(S(=O)(=O)N4CCCC4)cc32)c1	-82*	0	6
CN(C)CCCNC(=O)C[C@H]1C[C@H](C(=O)N2CCCCC2)[C@@]2(C)c3[nH]c4cc(-c5ccco5)ccc4c3CCN2C1=O	42	.	.
O=C(O)c1ccc(NC2=C/C(=N/S(=O)(=O)c3ccccc3)c3ccccc3C2=O)cc1	96	.	.
O=C(CCC1CCCCC1)NCCN1C2=NC[C@@H](Cc3ccccc3)N2C[C@H]1Cc1ccc(O)cc1	45	.	.
O=C(NCCO)c1ccc2nc(-c3ccco3)c(-c3ccco3)nc2c1	78	.	.
CN(C)c1ccc(C(=S)N2CCCCC2)cc1	-335*	-3	2
O=C(NC1=C(NC2CCS(=O)(=O)C2)C(=O)c2ccccc2C1=O)c1ccccc1 (centres undefined)	88	.	.
CCCCC1=CC2=C(c3ccco3)C(=O)C(C)(OC(=O)c3ccc(OC)cc3)C(=O)C2=CN1C1CC1 (centres undefined)	40	.	.
Cn1nccc1C(=O)N1CCN(C23CC4CC(CC(C4)C2)C3)CC1	-56*	10	17
S=C1NCCc2ccc(Cl)cc2C1c1ccccc1Cl (centres undefined)	-514*	1	16
CN(C)CCCNC(=S)NCC(c1ccc(Cl)cc1Cl)c1c[nH]c2ccccc12 (centres undefined)	41	.	.
CC(C)(C)c1ccc(C(=O)NNC(=S)NCc2ccco2)cc1	-41*	6	14
COC(=O)c1ccccc1N/C=C1\CCc2c(c(C)nn2-c2ccccn2)C1=O	69	.	.
CN1CCN(C2Cc3cc(F)ccc3Sc3ccc(Cl)cc32)CC1 (centres undefined)	-78*	7	7
O=C(CNc1cccc2ccccc12)N/N=C/c1ccccn1	48	.	.
SMILES	Apaf1 activ	Rh110 interf act	Apaf-1 act conf
Cc1cc(O)c2c(c1O)C(=O)[C@]13C(=C2O)C(=O)[C@@H]2[C@@H](O)[C@H]1[C@@H]1[C@H](O)[C@H]3C(=O)C3=C(O)c4c(O)cc(C)c(O)c4C(=O)[C@]312	69	.	.
Cc1noc(NS(=O)(=O)c2ccc(N/C=C\C(=O)c3ccc(F)cc3)cc2)c1C	-111*	-3	21
C[C@@]12CCC=C[C@H]1[C@H](c1ccc3ccccc3c1Br)N(Cc1ccccc1)C2=O	49	.	.
Cc1ccc2nc(/C(C#N)=C\c3ccc(N4CCOCC4)o3)[nH]c2c1	44	.	.
CN(Cc1ccc(F)cc1)Cc1nc(CCc2ccccc2)no1	-143*	1	10
Cc1ccc(-n2nc3ccc(NC(=O)C(C)C)cc3n2)cc1	-152*	5	7
CC(=O)N1CCN(C2=Nc3cccc4cccc2c34)CC1	80	.	.
CN1CCN(CCCN2c3ccccc3Sc3ccc(C(F)(F)F)cc32)CC1	54	.	.
COc1cccc(C(c2c(C)[nH]n(-c3ccccc3)c2=O)c2c(C)[nH]n(-c3ccccc3)c2=O)c1O	94	.	.
Cc1ccc(S(=O)(=O)N(C)C)cc1NC(=S)Nc1cccc2ccccc12	93	.	.
COc1ccc(CN2CCN(C(c3ccc(F)cc3)c3ccc(F)cc3)CC2)c(OC)c1OC	48	.	.
C#CCOCCOCCOCCNc1nc(N2CCN(C(=O)CCCCCCCCCCNC(=O)Cn3cc(CCCCCN)nn3)CC2)nc(N2CCN(C(=O)CCCCCCCCCCNC(=O)[C@@H](CCC(=O)O)n3cc(CCCCCN)nn3)CC2)n1	59	.	.
CCCCCCCCCCOC(=O)Cn1c(COc2ccccc2OC)[n+](C)c2ccccc21	71	.	.
CCC(CC)c1nnc(NC(=O)CN2C(=O)c3ccccc3C2=O)s1	87	.	.
O=C1c2cc(F)ccc2-n2c1nc1ccccc1c2=O	63	.	.
